Measured values from ChEMBL document CHEMBL1155413, “Synthesis and evaluation of a library of 2,5-bisdiamino-benzoquinone derivatives as probes to modulate protein-protein interactions in prions” (Bioorg Med Chem Lett, 2010).

What was measured:
Format in all cases: cell-based
[1] = Cytotoxicity against mouse ScGT1 cells at 1 uM after 5 days by calcein-AM staining; settings: scgt1, 120 h
Procedure, shortened: (§1)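 ScGT1 cells in DMEM + 10% FBS, plated at 25000 cells per well. Compounds dissolved in 100% DMSO and diluted in PBS, then added at 1 nM–10 μM for 5 days at 37 °C, 5% CO₂. Viability read by Calcein-AM fluorescence on a plate reader as percent viable cells vs untreated control; LC₅₀ taken as the 50% lethal concentration.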

ScGT1 = experiment: Antiprion activity against scrapie prion protein replication in mouse ScGT1 cells assessed as inhibition of formation of PrPSc from PrPc after 5 days by western-blot analysis; design: concentration or dose not given beside the values; settings: dose or concentration not given here
Procedure, shortened: (§2)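 ScGT1 cells in DMEM + 10% FBS, split 1:10 into Petri dishes and grown 2 days at 37 °C, 5% CO₂. Compounds added at non-toxic concentrations from 0.1 nM upward and left 5 days. Proteins then extracted, quantified, digested with proteinase K and Western-blotted. Densitometry of PK-resistant PrP gives percent remaining vs untreated cells; EC₅₀ taken as the concentration for half-maximal inhibition.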

[2] = Antiprion activity against scrapie prion protein replication in mouse ScGT1 cells assessed as inhibition of formation of PrPSc from PrPc […] after 5 days by western-blot analysis; settings: ScGT1, 120 h; procedure, shortened: as §2
[3] = Cytotoxicity against mouse ScGT1 cells at after 5 days by calcein-AM staining; settings: read-out: LC50; procedure, shortened: as §1

Structure (SMILES)	Activity [1]	inhibition (ScGT1)	EC50 [2]	CC50 at 120 h [3]
COC(=O)[C@H](C)NC1=C(Cl)C(=O)C(N[C@@H](CCCNC(=N)N[N+](=O)[O-])C(=O)OC)=C(Cl)C1=O	81.4%	0.23%	–	–
COC(=O)[C@H](C)NC1=C(Cl)C(=O)C(N[C@@H](CCCCNC(=O)OC(C)(C)C)C(=O)OC)=C(Cl)C1=O	40.7%	–	–	–
COC(=O)[C@H](C)NC1=C(Br)C(=O)C(N[C@@H](Cc2ccccc2)C(=O)OC)=C(Br)C1=O	80.2%	18.1%	3600 nM	–
COC(=O)[C@H](C)NC1=C(Br)C(=O)C(N[C@@H](CCCNC(=N)N[N+](=O)[O-])C(=O)OC)=C(Br)C1=O	74.1%	0.31%	–	–
COC(=O)[C@H](C)NC1=C(Br)C(=O)C(N[C@@H](CCCCNC(=O)OC(C)(C)C)C(=O)OC)=C(Br)C1=O	52.3%	–	–	–
COC(=O)[C@H](C)NC1=C(Br)C(=O)C(N[C@@H](CCSC)C(=O)OC)=C(Br)C1=O	96.1%	11.4%	–	–
CC[C@H](C)[C@@H](NC1=C(Cl)C(=O)C(N[C@@H](C)C(=O)OC)=C(Cl)C1=O)C(=O)OC	88.2%	6.6%	–	–
CC[C@H](C)[C@@H](NC1=C(Br)C(=O)C(N[C@@H](C)C(=O)OC)=C(Br)C1=O)C(=O)OC	91.3%	28.1%	–	–
COC(=O)[C@H](C)NC1=C(Cl)C(=O)C(N[C@@H](Cc2ccccc2)C(=O)OC)=C(Cl)C1=O	68.4%	73.2%	870 nM	2400 nM
COC(=O)[C@H](C)NC1=C(Br)C(=O)C(N[C@@H](Cc2c[nH]c3ccccc23)C(=O)OC)=C(Br)C1=O	65.9%	0.43%	–	–
COC(=O)[C@H](C)NC1=C(Cl)C(=O)C(N[C@@H](Cc2c[nH]c3ccccc23)C(=O)OC)=C(Cl)C1=O	96%	0.25%	7700 nM	–
COC(=O)[C@H](C)NC1=C(Cl)C(=O)C(N[C@@H](C)C(=O)OC)=C(Cl)C1=O	71.6%	0.36%	–	–
COC(=O)[C@H](C)NC1=C(Cl)C(=O)C(N[C@@H](CCSC)C(=O)OC)=C(Cl)C1=O	95.5%	4.8%	–	–
COC(=O)[C@H](C)NC1=C(Br)C(=O)C(N[C@@H](C)C(=O)OC)=C(Br)C1=O	91.2%	0.29%	–	–
